Source: PubChem BioAssay (several laboratories)
CSN inh: blocks human CSN-mediated cullin deneddylation | Q92905 | Purified CSN, SCF-Nedd8-OG deneddylation, fluorescence polarization | inhibition, % at 12.5 µM | 360,000 compounds, 0.38% hits;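 active = pattern-corrected inhibition above about 35%, with an unprinted fluorescence ratio check between 0.5 and 1.5, limit read from the data, passing the limit was not always enough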
Target sequence (Q92905 whole entry, looked up, one chain of several): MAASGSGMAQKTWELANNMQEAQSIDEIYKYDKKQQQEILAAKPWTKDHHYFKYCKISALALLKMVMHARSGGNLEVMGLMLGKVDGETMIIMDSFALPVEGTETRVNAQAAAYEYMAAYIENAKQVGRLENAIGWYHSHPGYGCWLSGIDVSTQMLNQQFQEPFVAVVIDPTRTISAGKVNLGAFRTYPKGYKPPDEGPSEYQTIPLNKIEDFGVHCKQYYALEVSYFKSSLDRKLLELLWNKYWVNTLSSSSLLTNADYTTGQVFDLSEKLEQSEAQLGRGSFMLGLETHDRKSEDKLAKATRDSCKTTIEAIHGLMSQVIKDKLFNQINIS
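Test system: Human Csn5 produced in HEK293T cells | Compound: 12.5 µM single point | Times: 90 min, room temperature | Signal: Fluorescence polarization readout | Read-out basis: % inhibition of substrate cleavage by Csn5 | Controls: no-enzyme wells high, enzyme-with-substrate wells low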
TPT1 inhibitor: C. albicans TPT1 enzyme inhibition; recombinant caTPT1, FP RNA substrate dephosphorylation; inhibition, % at 5 µM; 300,000 compounds, 0.81% hits; AID 1962;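 active = inhibition above the mean of all tested compounds plus 3 SD, set per screening campaign, cut at about 24% in these data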
HNF4A DNA FP: change in binding of human HNF4 alpha to DNA. P41235. HNF4a-FITC DNA binding, fluorescence polarization, 1 h. activity change, % at 10 µM. 360,000 compounds, 0.3% hits. AID 1224865; in the data active = activity change above about 30%, passing the limit was not always enough
Myeloid diff 2: compounds promoting myeloid differentiation. ER-HoxA9 myeloid progenitors, lysozyme-GFP differentiation, flow cytometry. calls only at 10 µM. 360,000 compounds, 1% hits. AID 624256;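 active = normalized GFP-positive differentiation at or above the plate's own cutoff, the solvent-only control mean plus 3 SD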;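 note: cells exposed to compound for four days before flow analysis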
Rpn11 block: Rpn11 (human) deubiquitinase inhibition; AID 588493; human 26S proteasome, Ub4-pepOG fluorescence polarization; 20S core pre-blocked with epoxomicin; inhibition, % at 20 µM; 360,000 compounds, 0.59% hits;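 active = inhibition at 20 µM, scaled to each plate's controls, above about 33%, limit read from the data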
Target sequence (O00487 whole entry, looked up): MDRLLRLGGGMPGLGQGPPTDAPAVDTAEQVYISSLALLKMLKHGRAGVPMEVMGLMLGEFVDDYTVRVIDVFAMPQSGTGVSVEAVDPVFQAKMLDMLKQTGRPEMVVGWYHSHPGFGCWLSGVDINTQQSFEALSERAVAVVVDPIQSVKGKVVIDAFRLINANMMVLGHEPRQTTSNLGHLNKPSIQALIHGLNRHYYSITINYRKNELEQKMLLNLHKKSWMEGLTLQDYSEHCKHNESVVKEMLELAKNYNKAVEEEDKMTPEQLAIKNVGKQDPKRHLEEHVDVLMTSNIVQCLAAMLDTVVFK
Myeloid diff CP1: promotes myeloid progenitor differentiation; shares compounds with Myeloid diff 2; ER-HoxA9 myeloid progenitors, GFP/Mac1 double-positive flow; calls only; 2,300 compounds, 2% hits;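 active = share of green or green-and-red cells above 9 and 9% in run 1 or 4 and 3% in run 2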
GFP autofluor: counter-screen for myeloid differentiation promoters: compound fluorescence | shares compounds with Myeloid diff 2 | ER-HoxA9 myeloid progenitors, no estrogen, GFP autofluorescence flow cytometry; vehicle wells 0%, positive control 100% | fluorescence response, % (concentration not given with the values) | 2,300 compounds, 7.4% hits | AID 651707;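 active = over 5% cells positive for green fluorescent reporter, or over 2% positive for both it and APC stain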
Numbers stand for hits; n = inactive; u = inconclusive; x = no result given; + = active, no number. Shown are actives, neighbours in structure and some others; about 2.3% of the full set was active somewhere.

SMILES	CSN inh	TPT1 inhibitor	HNF4A DNA FP	Myeloid diff 2	Rpn11 block	Myeloid diff CP1	GFP autofluor
FC(F)(F)c1ccc(-n2ccnc2)nc1	n	n	n	+	n	n	n
CCCCNC(=O)c1ccc2nc(CC)c(N(CC)CCOC)n2c1	n	x	n	n	n	x	x
O=C(Nc1ncc(S(=O)(=O)c2ccc([N+](=O)[O-])cc2)s1)c1ccccc1F	n	n	n	+	n	n	n
CSc1nc(COC(=O)NC(C)C)c(COC(=O)NC(C)C)n1Cc1ccccc1	n	x	n	n	n	x	x
COc1ccc(C=C2SC(=O)NC2=O)cc1OC	n	x	n	n	n	x	x
c1ccc(Cn2c[n+](Cc3ccccc3)c3ccccc32)cc1	n	n	n	u	n	x	x
Cc1cc(C)c(S(=O)(=O)NNC(=O)C2CCN(Cc3ccccc3)CC2)c(C)c1	n	n	n	n	n	n	87
COc1ccccc1NC(=S)NC1CCC(CC2CCC(NC(=S)Nc3ccccc3OC)CC2)CC1 (stereo not drawn)	n	n	n	+	n	n	n
CCOC(=O)[C@]12CCCC=C1N(Cc1ccc(Cl)cc1Cl)C(=O)[C@H](CC(=O)NCc1cccc3ccccc13)C2	n	x	n	n	x	x	x
Cc1ccc(C(=O)NNC(=O)CSc2nnc(CNc3ccc(F)cc3)n2C)cc1	x	n	x	x	x	x	x
COc1ccccc1CNc1nc(NCc2ccc(C(C)C)cc2)c2sccc2n1	n	x	n	n	n	n	n
COc1ccc(CCNC(=O)COC(=O)c2cc(OC)c(OC)cc2OC)cc1OC	n	n	n	n	n	x	x
CCN(CC)C(=O)CSc1nc(-c2ccccc2)ccc1C#N	n	n	n	n	n	x	x
C[C@@H]1CCCCO[C@@H](CN(C)C(=O)c2ccncc2)[C@@H](C)CN([C@H](C)CO)C(=O)c2cc(N(C)C)ccc2O1	n	x	n	n	n	x	x
O=C1NC(=O)C(Cc2ccc(O)cc2)N1 (stereo not drawn)	n	x	n	n	n	x	x
COC(=O)c1c(NC(=O)C2Cc3ccccc3C(=O)O2)sc2c1CCCC2 (stereo not drawn)	n	n	n	n	n	x	x
Nc1nnc(N)c2ccccc12	n	n	n	+	n	n	n
O=C(NS(=O)(=O)Oc1ccc(Cl)cc1)OC[C@@H]1CCCN2CCCC[C@H]12	n	n	n	n	n	x	x
Cc1[nH]c2ccccc2c1-c1nc2ccccc2[nH]1	n	n	n	+	n	n	n
COc1ccc(-n2c(N)c(C(=O)NCc3ccco3)c3nc4ccccc4nc32)cc1OC	n	n	n	+	n	n	n
O=C(O)c1ccc(NC2=C(Cl)C(=O)c3ccccc3C2=O)cc1	n	n	n	n	n	x	x
Cc1oc(-c2ccc(-c3ccccc3)cc2)nc1CN1CCN(CC(=O)N(C)C)CC1	n	n	n	n	n	x	x
O=C1C(=Cc2ccco2)CCCC1=Cc1ccco1	n	x	n	n	x	n	18.9
Nc1ccc(S(=O)(=O)Nc2nccc(/C=C/c3cccc(Br)c3)n2)cc1	n	n	n	+	n	n	n
COC(=O)c1ccc(C23CC4(C2)[C@H](CN(Cc2cccnc2)[C@@H]4c2ccccc2)C3c2ccc(C(F)(F)F)cc2)cc1 (stereo partly drawn)	x	n	x	x	x	x	x
SMILES	CSN inh	TPT1 inhibitor	HNF4A DNA FP	Myeloid diff 2	Rpn11 block	Myeloid diff CP1	GFP autofluor
O=C(CCN1C(=O)C2C3C=CC(C4CC34)C2C1=O)Nc1ccc(Cl)cc1O (stereo not drawn)	n	n	n	+	n	n	n
O=c1[nH]c(SCc2nc3c(cnn3-c3ccccc3)c(=O)[nH]2)nc2ccccc12	n	x	n	+	n	n	n
CCCCN1C(=O)C(=Nc2cccc3cnccc23)c2ccccc21	n	n	n	n	n	x	x
CC(c1ccccc1)n1c(-c2ccccc2F)n[nH]c1=S (stereo not drawn)	n	n	n	n	n	x	x
O=C(O)c1ccc(COc2ccccc2/C=C2\NC(=O)N(Cc3ccc(F)cc3)C2=O)cc1	n	n	n	n	n	x	x
C/C(=C\C(=O)c1c(O)cc(C)oc1=O)N(C)C	n	n	n	n	n	x	x
CCc1c(N)nc(N)nc1Nc1ccc(C)c(C)c1	n	x	n	n	n	n	n
CCCCc1c(-c2cccc(OC)c2)ncn1CCc1ccccc1OC	n	x	n	+	x	n	n
COc1ccc(-c2csc(C(C)(O)c3ccc(F)c(F)c3)n2)cc1 (stereo not drawn)	n	x	n	n	n	x	x
O=C(O)c1ccc(CSc2n[nH]c(-c3ccco3)n2)cc1	n	n	n	n	n	x	x
COc1ccccc1-c1noc2c1C(=O)N(Cc1cn(-c3ccccc3OC)nn1)CC2	n	x	n	n	x	x	x
O=C(/C=C/[C@H]1O[C@@H](n2ccc(=O)[nH]c2=O)[C@H](O)[C@@H]1O)NCc1cccc2ccccc12	n	x	n	+	n	n	n
Cc1cc(NC(=O)CCC(=O)N(c2cccnc2)C(C(=O)NC2CCCC2)c2ccccc2)no1 (stereo not drawn)	n	n	n	n	n	x	x
Cc1ccc(Cl)cc1N1CCN(Cc2nc3c(c(=O)[nH]c(=O)n3C)n2CCc2ccccc2)CC1	n	n	n	n	n	n	n
Cc1ccc(S(=O)(=O)N2CCN(C(=O)C3CCCO3)CC2)cc1 (stereo not drawn)	n	n	n	n	n	x	x
COc1ccc(NC(=O)NC2CCCCC2C)cc1 (stereo not drawn)	n	n	n	n	n	x	x
N=c1oc2ccc3ccccc3c2cc1C(N)=S	n	n	n	n	n	x	x
CCS(=O)(=O)c1ccc2c(c1)N(S(C)(=O)=O)CC(C(=O)NC1CC1)O2 (stereo not drawn)	n	n	n	+	n	n	n
Cc1noc(C)c1S(=O)(=O)Nc1ccc2c(c1)C(=O)N([C@H](C)CO)C[C@H](C)[C@@H](CN(C)C(=O)CCCN(C)C)OCCCC[C@@H](C)O2	n	x	n	n	n	n	n
CC(C)NC(=O)N(C)C[C@H]1Oc2ccc(NS(=O)(=O)c3cccs3)cc2C(=O)N([C@H](C)CO)C[C@@H]1C	n	x	n	n	n	n	n
C#CC[N+]1(CC#Cc2ccccc2)CCCC1	n	n	n	+	n	n	n
OCC[C@H]1C[C@H](O)[C@@H](O)[C@@]2(OCCCc3ccccc32)O1	n	n	n	+	n	n	n
O=c1[nH]cc(-c2ccc(Br)cc2)n1Cc1ccccc1	n	n	n	n	n	n	n
COc1ccc(CN(C)C(=O)c2cccc(NC(=O)CC3SC(N4CCCCC4)=NC3=O)c2)c(OC)c1 (stereo not drawn)	n	x	n	n	n	x	x
CC(C)n1c(-c2ccccc2F)n[nH]c1=S	n	n	n	n	n	n	85.2
COc1ccccc1N1CCN(CCCN=C2CC(=O)N(C)C(=O)N2C)CC1	n	x	n	n	n	x	x
CC(C)Sc1nc2ccccc2n1CC(=O)O	n	n	n	n	n	x	x
Cn1c(C(=O)NCCN2CCOCC2)cc2c(=O)n(C)c3ccccc3c21	n	n	n	n	n	n	n
